Read-outs that look alike come from different tables or passages of the source.
Experiments:
[1] = system: Non-Hodgkin Lymphoma cell lines; experiment: Viability assay; format: cell-based; settings: for activity against non-Hodgkin lymphoma (NHL) cell lines (LD50): initial screen hits, DLBCL cell lines, Fig. 1A
[2] = system: NIH/3T3 cells; experiment: Viability; format: cell-based
[3] = system: protein synthesis in DLBCL cells; experiment: O-propargyl puromycin; format: cell-based; settings: concentrations relative to LD50, 4, 16 or 24 hours
How it was run: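 DLBCL cells treated 4, 16 or 24 h with test compound, silvestrol or carboplatin, at concentrations scaled to each agent's LD50. Cells pulsed with O-propargyl puromycin, washed twice in PBS and click-labelled with Alexa-488 azide. Flow cytometry gave mean fluorescence on live-gated cells, normalised to DMSO. Mean ± SEM, n=3; unpaired two-tailed t-tests with Benjamini–Krieger–Yekutieli correction.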

[4] = system: OCI-Ly3; experiment: Protein; format: cell-based; settings: OCI-Ly3, Fig. S3D
[5] = system: SNU-398; experiment: Western blot in SNU-398 cells; format: cell-based; settings: 16 hours; for activity against mTORC1 targets (phosphorylation of S6 and 4EBP1): 200 nM rapamycin, 100 nM silvestrol, 1 μM elatol
[6] = system: 97 oncogenic and related kinases; experiment: Commercial kinome screen; format: binding
[7] = target: DDX39A (Homo sapiens, UniProt O00148); experiment: Malachite green ATP hydrolysis counter-screen, DDX39A; format: biochemical
Sequence of DDX39A (O00148 whole entry, species assumed): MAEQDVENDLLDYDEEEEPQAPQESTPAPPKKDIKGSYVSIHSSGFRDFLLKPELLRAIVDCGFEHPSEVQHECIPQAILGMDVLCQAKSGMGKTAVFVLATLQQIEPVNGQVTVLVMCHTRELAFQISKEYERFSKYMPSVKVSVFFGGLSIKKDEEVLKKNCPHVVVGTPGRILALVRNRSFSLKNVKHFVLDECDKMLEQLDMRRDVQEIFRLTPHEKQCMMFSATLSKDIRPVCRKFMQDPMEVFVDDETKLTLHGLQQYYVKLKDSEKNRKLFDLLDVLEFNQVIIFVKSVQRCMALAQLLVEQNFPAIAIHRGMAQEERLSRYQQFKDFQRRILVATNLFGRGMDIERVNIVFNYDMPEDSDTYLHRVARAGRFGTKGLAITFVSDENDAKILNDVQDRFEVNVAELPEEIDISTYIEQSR

[8] = target: eIF4A1-K82R (Homo sapiens, UniProt P60842, K82R); experiment: Malachite green ATP hydrolysis assay, eIF4A1-K82R mutant; format: biochemical
Sequence of eIF4A1-K82R (P60842 whole entry K82R): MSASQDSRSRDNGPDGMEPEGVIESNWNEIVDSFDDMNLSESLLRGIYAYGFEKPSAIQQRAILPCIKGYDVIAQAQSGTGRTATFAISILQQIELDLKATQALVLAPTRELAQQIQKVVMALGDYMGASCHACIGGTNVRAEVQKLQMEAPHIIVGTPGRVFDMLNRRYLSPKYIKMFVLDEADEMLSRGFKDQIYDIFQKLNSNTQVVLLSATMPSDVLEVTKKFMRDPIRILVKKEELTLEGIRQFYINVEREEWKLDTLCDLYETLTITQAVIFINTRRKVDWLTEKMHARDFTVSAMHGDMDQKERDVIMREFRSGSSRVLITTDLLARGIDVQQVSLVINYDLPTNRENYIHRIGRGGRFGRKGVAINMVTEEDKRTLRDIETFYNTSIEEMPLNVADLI
How it was run: (§1)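 Malachite green ATPase run at 37 °C for 1 h. eIF4A1 wild-type, K82R (500 nM) or K238E (500 nM) in 20 mM MES-NaOH pH 6.0, 100 mM potassium acetate, 2.5 mM MgCl2, 1% glycerol, 1 mM DTT. ATP gradient 0–2 mM. Aliquot mixed with 9.3 µM malachite green, 53 mM ammonium molybdate, 1 M HCl, 0.04% Tween 20. Mean ± SEM, n=3.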

[9] = system: OCI-Ly3 xenograft; experiment: OCI-Ly3 xenograft; format: in vivo
How it was run: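 Female SCID mice, 8–10 weeks old. 10 × 10^6 OCI-Ly3 cells, washed in ice-cold PBS and mixed 1:1 with matrigel, implanted s.c. in the flank. Tumors dissected at 500 mm3, dissociated, and 1 × 10^6 serially transplanted cells implanted s.c. At ≥50 mm3, mice pair-matched to vehicle or 40 mg/kg i.p. twice weekly. Weight and tumor volume monitored twice weekly; n=8; two-way ANOVA.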

[10] = target: bacterial chaperonin GroEL (Escherichia coli, UniProt P0A6F5); experiment: Malachite green ATP hydrolysis counter-screen, GroEL; format: biochemical
Sequence of bacterial chaperonin GroEL (P0A6F5 whole entry): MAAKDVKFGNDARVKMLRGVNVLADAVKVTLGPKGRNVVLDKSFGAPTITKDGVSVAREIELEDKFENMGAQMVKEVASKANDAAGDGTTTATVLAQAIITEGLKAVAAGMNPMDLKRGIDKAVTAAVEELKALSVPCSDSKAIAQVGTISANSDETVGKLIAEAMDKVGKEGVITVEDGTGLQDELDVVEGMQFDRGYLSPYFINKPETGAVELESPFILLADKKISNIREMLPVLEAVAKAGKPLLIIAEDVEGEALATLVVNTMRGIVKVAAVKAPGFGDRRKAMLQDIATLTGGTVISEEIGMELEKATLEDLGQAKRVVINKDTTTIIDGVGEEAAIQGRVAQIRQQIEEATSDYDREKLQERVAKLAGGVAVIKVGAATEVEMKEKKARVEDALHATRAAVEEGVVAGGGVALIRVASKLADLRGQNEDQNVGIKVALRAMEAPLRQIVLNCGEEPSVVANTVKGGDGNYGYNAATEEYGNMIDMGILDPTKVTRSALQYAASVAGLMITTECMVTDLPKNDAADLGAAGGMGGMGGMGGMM

[11] = system: Harvard/Wellcome cancer cell line collection; experiment: Growth inhibition screen, Harvard/Wellcome cell line collection; format: cell-based; settings: 344/924 cell lines
[12] = system: DLBCL cell lines; experiment: Proliferation assay; format: cell-based; settings: three DLBCL cell lines, single elatol treatment
How it was run: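 Three DLBCL lines seeded on day 0 and given a single dose of DMSO vehicle or test compound at indicated concentrations. Viable cells counted daily by trypan blue exclusion. Mean ± SEM, n=3.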

[13] = target: DDX3 (Homo sapiens, UniProt O00571); experiment: Malachite green ATP hydrolysis counter-screen, DDX3; format: biochemical
Sequence of DDX3 (O00571 whole entry, species assumed): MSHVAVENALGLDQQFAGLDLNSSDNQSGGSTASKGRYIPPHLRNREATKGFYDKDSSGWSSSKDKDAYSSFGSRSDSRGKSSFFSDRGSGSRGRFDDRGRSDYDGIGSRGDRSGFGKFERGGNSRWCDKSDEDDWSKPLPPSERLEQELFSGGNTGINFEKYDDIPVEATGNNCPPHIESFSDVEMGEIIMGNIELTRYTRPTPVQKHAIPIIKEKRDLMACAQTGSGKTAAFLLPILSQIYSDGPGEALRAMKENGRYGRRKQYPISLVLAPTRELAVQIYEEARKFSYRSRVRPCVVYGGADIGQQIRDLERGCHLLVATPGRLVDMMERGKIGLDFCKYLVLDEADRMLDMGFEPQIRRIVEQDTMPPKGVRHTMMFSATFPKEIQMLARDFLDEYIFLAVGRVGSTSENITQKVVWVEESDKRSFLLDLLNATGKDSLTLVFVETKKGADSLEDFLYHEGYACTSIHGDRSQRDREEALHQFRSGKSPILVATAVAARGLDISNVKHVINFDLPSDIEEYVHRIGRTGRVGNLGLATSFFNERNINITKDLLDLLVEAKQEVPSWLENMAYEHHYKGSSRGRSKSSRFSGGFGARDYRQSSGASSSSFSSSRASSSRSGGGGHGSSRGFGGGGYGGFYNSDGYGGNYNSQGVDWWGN

[14] = system: engrafted B16 murine melanoma cells; settings: 10 mg/kg daily i.p. or p.o.; cited from earlier work
[15] = system: SNU-398; experiment: Viability assay in SNU-398 cells; format: cell-based; settings: for type of effect on SNU-398 cells: 72-hour treatment; for LD50: SNU-398, 72-hour treatment
[16] = system: normal human peripheral-blood mononuclear cells; experiment: Potency against normal peripheral-blood mononuclear cells; format: cell-based; settings: Fig. S1B
[17] = target: DDX17 (Homo sapiens, UniProt Q92841); experiment: Malachite green ATP hydrolysis counter-screen, DDX17; format: biochemical
Sequence of DDX17 (Q92841 whole entry, species assumed): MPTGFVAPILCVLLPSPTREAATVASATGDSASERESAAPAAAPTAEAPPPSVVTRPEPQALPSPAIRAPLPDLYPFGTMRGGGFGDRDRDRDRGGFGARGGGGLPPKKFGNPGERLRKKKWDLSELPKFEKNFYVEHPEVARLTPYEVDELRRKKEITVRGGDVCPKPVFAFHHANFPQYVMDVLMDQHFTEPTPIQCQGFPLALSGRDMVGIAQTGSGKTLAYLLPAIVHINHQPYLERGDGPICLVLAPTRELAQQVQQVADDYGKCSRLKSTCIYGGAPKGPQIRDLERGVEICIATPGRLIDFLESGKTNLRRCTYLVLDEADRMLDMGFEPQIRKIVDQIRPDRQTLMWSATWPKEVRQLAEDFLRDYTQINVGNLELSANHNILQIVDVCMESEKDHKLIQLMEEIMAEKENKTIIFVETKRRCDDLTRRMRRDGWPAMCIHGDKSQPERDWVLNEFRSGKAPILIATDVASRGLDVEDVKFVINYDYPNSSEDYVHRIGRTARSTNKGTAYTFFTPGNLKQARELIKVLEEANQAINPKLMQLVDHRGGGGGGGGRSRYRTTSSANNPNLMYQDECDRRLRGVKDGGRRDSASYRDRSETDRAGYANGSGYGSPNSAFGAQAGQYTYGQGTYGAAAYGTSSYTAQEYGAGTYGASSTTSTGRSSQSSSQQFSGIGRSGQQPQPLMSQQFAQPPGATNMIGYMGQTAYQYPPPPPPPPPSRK

[18] = system: primary chronic lymphocytic leukemia (CLL) cells; experiment: OPP labeling in primary CLL patient cells; format: cell-based
[19] = system: Atf4−/− and WT MEFs; experiment: Viability; format: cell-based, Murine; settings: Mus musculus, 72 h, read-out: IC50, viability, Atf4−/− MEFs, 72 hour
[20] = system: HEK-293 cells; experiment: Dual-luciferase reporter assay; format: cell-based; settings: eight-hour treatment
How it was run: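 HEK-293 cells (7 × 10^5) transfected with 400 ng of a dual-luciferase plasmid using Lipofectamine 3000. Treated 36 h after transfection for 8 h, then lysed with a dual-luciferase kit and read in triplicate. Luciferase units normalized to DMSO-treated cells; mean ± SEM, n=3.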

[21] = target: human chaperone HSP70 (Homo sapiens, UniProt P0DMV8); experiment: Malachite green ATP hydrolysis counter-screen, HSP70; format: biochemical
Sequence of human chaperone HSP70 (P0DMV8 whole entry): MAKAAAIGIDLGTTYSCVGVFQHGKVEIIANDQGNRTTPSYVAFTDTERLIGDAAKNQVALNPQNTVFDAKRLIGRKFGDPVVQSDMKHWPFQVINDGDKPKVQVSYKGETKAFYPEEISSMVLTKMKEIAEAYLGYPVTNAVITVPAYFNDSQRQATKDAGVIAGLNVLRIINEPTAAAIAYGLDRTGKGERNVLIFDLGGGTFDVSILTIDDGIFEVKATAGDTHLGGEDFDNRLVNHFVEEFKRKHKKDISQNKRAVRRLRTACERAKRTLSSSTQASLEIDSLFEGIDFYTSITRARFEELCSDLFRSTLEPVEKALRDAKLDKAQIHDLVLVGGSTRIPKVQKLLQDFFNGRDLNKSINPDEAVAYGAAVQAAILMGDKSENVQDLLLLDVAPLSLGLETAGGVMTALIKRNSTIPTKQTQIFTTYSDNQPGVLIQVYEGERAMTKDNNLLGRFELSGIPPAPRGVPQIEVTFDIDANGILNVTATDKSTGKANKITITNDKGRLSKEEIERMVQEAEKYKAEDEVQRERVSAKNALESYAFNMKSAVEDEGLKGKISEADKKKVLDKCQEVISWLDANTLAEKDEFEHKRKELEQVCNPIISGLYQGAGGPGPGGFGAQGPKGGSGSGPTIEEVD

[22] = target: p97 (Homo sapiens, UniProt P55072); experiment: Malachite green ATP hydrolysis counter-screen, p97; format: biochemical
Sequence of p97 (P55072 whole entry): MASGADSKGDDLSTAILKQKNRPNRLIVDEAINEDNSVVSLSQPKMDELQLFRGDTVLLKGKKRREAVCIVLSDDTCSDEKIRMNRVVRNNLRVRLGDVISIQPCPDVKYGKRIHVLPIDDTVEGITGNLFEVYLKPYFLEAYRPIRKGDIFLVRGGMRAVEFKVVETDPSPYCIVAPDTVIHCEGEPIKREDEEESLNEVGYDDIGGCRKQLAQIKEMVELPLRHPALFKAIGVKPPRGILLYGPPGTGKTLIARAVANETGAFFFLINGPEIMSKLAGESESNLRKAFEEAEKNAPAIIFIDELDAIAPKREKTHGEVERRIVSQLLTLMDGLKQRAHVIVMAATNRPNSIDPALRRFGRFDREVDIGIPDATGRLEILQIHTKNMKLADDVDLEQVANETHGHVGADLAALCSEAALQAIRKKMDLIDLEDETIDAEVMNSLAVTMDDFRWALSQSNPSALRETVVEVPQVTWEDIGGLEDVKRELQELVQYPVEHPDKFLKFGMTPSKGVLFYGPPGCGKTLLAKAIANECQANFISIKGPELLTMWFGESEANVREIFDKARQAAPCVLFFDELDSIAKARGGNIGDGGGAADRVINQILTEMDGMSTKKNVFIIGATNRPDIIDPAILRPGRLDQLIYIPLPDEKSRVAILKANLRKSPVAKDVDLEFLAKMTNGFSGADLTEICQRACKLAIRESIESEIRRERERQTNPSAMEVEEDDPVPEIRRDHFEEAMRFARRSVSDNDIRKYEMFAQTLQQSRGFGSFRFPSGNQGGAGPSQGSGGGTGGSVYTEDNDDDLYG

[23] = Tolerability in non-tumor bearing SCID mice; format: in vivo; settings: for tolerability: non-tumor bearing SCID mice
How it was run: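 Non-tumor-bearing female SCID mice, 8–10 weeks old, dosed i.p. daily for 5 days at 10, 20 or 30 mg/kg and monitored for weight and activity. Complete blood counts (white blood cells, hemoglobin, platelets) measured on a Hemavet950. For 20 mg/kg: mean ± SEM, n=17 vehicle and 7 treated.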

[24] = target: T1, eIF4A1 (Homo sapiens, UniProt P60842); experiment: Malachite green ATP hydrolysis assay, wildtype eIF4A1; format: biochemical
T1 sequence (P60842 whole entry): as the sequence (P60842 whole entry K82R) above, with R82K counted along it
How it was run: as §1

[25] = target: T1, eIF4A1; experiment: Isothermal titration calorimetry; format: binding
How it was run: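 eIF4A dialysed 12 h against 20 mM MES-KOH pH 6.0, 10 mM potassium acetate, 2.5 mM MgCl2, 1% glycerol, 1 mM DTT. Protein was matched to 2% DMSO, degassed and placed in the cell. 12–20 injections of 0.2 mM test compound in the same buffer, every 200 s over 3000 s. Peaks integrated to 75 s post-injection and fit to an independent binding model. Replicates run at 25 and 10 µM eIF4A.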

[26] = system: SU-DHL-6 flank tumors; experiment: SU-DHL-6 xenograft; format: in vivo
How it was run: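 Female SCID mice, 8–10 weeks old. 2 × 10^6 SU-DHL-6 cells, washed in ice-cold PBS and mixed 1:1 with matrigel, injected s.c. into the right flank. At 60 mm3, mice pair-matched to vehicle (sterile water, 5.2% tween-80, 5.2% PEG-400) or 20 mg/kg test compound i.p. daily for 5 days. Weight and tumor volume measured twice weekly; mean ± SEM, n=8.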

[27] = target: eIF4A1-K238E (Homo sapiens, UniProt P60842, K238E); experiment: Malachite green ATP hydrolysis assay, eIF4A1-K238E mutant; format: biochemical
Sequence of eIF4A1-K238E (P60842 whole entry K238E): as the sequence (P60842 whole entry K82R) above, with R82K, K238E counted along it
How it was run: as §1

[28] = Single-dose maximum tolerated dose study; format: in vivo; settings: for tolerability, single dose: five female CD-1 mice
[29] = system: eIF2α-S51 A/A and S/S MEFs; experiment: Viability; format: cell-based, Murine; settings: Mus musculus, 72 h
[30] = system: DLBCL cell lines; experiment: Apoptosis assay; format: cell-based
How it was run: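 Flow-cytometric cell death: DLBCL cell lines treated as indicated for 24 h, alone or combined with the PERK inhibitor GSK2606414 or with 200 nM ISRIB. Cells washed once in ice-cold PBS, then co-stained with PE-Annexin V and 7-aminoactinomycin D. Mean ± SEM, n=3 biological replicates; unpaired two-tailed t-tests.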

[31] = target: eIF4A1 helicase activity (Homo sapiens, UniProt P60842); experiment: Fluorescence-based helicase assay; format: biochemical; settings: cell-free, RNA unwinding de-quenching
Sequence of eIF4A1 helicase activity (P60842 whole entry): as the sequence (P60842 whole entry K82R) above, with R82K counted along it

[32] = system: OCI-Ly3 cells; experiment: Polysome profiling; format: cell-based; settings: OCI-Ly3, 2 μM elatol

Structure (SMILES): C=C1CC[C@@](C)(c2cc(Br)c(C)cc2O)[C@H]1C [allolaurinterol, reference compound]
- activity against non-Hodgkin lymphoma (NHL) cell lines (LD50) [1]: > 10 µM

Structure (SMILES): N.N.O=C([O-])C1(C(=O)[O-])CCC1.[Pt+2] [carboplatin]
- change in drug sensitivity on eIF4A1 knockdown ([2]; NIH-3T3 shRLuc vs sh4A1): no change in drug sensitivity
- protein synthesis measured by incorporation of OPP [3]: no significant decline

Structure (SMILES): C=C1C[C@H](O)[C@H](Br)C(C)(C)[C@@]12CCC(C)=C(Cl)C2 [elatol]
- concentration at which mRNA reductions become significant [4]: 500 to 1000 nM
- concentration at which protein-expression changes begin [4]: 100 nM
- activity against mTORC1 targets (phosphorylation of S6 and 4EBP1) [5]: no activity
- ATF4 expression ([5]; SNU-398, 1 μM elatol): induced expression of the transcription factor ATF4
- activity against 97 oncogenic and related kinases [6]: no activity
- activity against ATP hydrolysis by DDX39A [7]: no activity
- IC50 [8]: 85.5 ± 31.8 µM
- tolerability in tumor-bearing mice ([9]; 40 mg/kg i.p. twice per week): well-tolerated
- tumor growth compared to vehicle-treated controls ([9]; 40 mg/kg i.p. twice per week, p=0.0117): significant reduction of tumor growth
- tolerability in tumor-bearing mice ([9]; single dose at 65 mg/kg, OCI-Ly3 engrafted SCID mice): morbidity and weight loss
- activity against ATP hydrolysis by GroEL [10]: no activity
- share of cell lines having IC50 < 1μM [11]: 37%
- effect on proliferation [12]: completely halted proliferation
- activity against ATP hydrolysis by DDX3 [13]: no activity
- antitumor activity [14]: antitumor activity
- type of effect on SNU-398 cells [15]: highly cytotoxic
- LD50 [15]: 219 nM
- potency against normal PBMC relative to tumor lines [16]: less potent
- activity against ATP hydrolysis by DDX17 [17]: no activity
- protein translation measured by OPP labeling ([18]; primary CLL cells stimulated with anti IgM): significantly reduced protein translation
- OPP labeling ([18]; unstimulated primary CLL cells, or non-malignant T-cells): did not significantly inhibit OPP labeling
- IC50 [19]: 2.79 µM
- cap-dependent versus IRES driven luciferase expression [20]: down-regulated cap-dependent protein translation more strongly than cap-independent IRES driven expression
- activity against ATP hydrolysis by HSP70 [21]: no activity
- activity against ATP hydrolysis by p97 [22]: no activity
- tolerability ([23]; 10 mg/kg daily x 5 days i.p.): neither 10 mg/kg nor 20 mg/kg resulted in signs of toxicity
- Day 5 complete blood counts versus vehicle ([23]; 20 mg/kg daily for 5 days): no differences
- tolerability ([23]; 20 mg/kg daily x 5 days i.p.): neither 10 mg/kg nor 20 mg/kg resulted in signs of toxicity
- tolerability ([23]; 30 mg/kg daily i.p., stopped after three days): weight loss and reduced animal activity
- IC50 [24]: 16.4 µM
- Kd [25]: 1.98 ± 0.31 µM
- time tumor growth was halted from the start of treatment ([26]; 20 mg/kg i.p. daily for 5 days, one cycle): 12 days
- tolerability in tumor-bearing mice ([26]; 20 mg/kg i.p. daily, first five-day cycle): weight loss and overt signs of toxicity
- toxic concentration in the preliminary screen of cancer cell lines ([1]; preliminary screen): less than 1 μM
- fold less potent than silvestrol ([1]; sensitive tumor cells in vitro): 5–10 fold
- IC50 [27]: 34.2 ± 12.8 µM
- protein synthesis measured by incorporation of OPP [3]: global decline of protein synthesis
- tolerability, single dose ([28]; 50 mg/kg single i.p. dose): tolerated 50 mg/kg without issue
- tolerability, single dose ([28]; 65 mg/kg single i.p. dose): tolerated 65 mg/kg without issue
- mice dying or moribund requiring sacrifice ([28]; 80 mg/kg single i.p. dose, within five days): 3/5
- mortality, single dose ([28]; 100 mg/kg single i.p. dose, within five days): all five animals in group 2 died
- tolerated dose relative to silvestrol ([28]; CD-1, SCID, mouse, in vivo, 14 days): ~ 100 x
- IC50 ([29]; read-out: IC50, viability, eIF2α-S51 A/A MEFs, 72 hour): 1.03 µM
- IC50 ([29]; read-out: IC50, viability, eIF2α-S51 S/S MEFs, 72 hour): 1.4 µM
- effect of ISRIB on elatol's toxicity ([30]; OCI-Ly3 cells, combination with 200 nM ISRIB): no effect
- effect of PERK inhibitor GSK2606414 on elatol's potency ([30]; annexin V staining, 24 hours, combination with PERKi): no significant reversal
- apoptosis ([30]; by 24 hours, most sensitive DLBCL line): greater than 50%
- effect on eIF4A1 helicase activity [31]: inhibition
- polysome translation ([32]; 16 hours): complete elimination of polysome translation
- polysome translation ([32]; two-hour treatment): moderately reduced polysome translation

Structure (SMILES): CC(C)=C[C@@H]1C[C@H](C)c2c(O)cc(C)c3c2C1=C(C)C(=O)C3=O [elisabatin A, reference compound]
- activity against non-Hodgkin lymphoma (NHL) cell lines (LD50) [1]: > 10 µM

Structure (SMILES): CO[C@H]1C[C@@H]2CC[C@@H](C)[C@@](O)(O2)C(=O)C(=O)N2CCCC[C@H]2C(=O)O[C@H]([C@H](C)C[C@@H]2CC[C@@H](O)[C@H](OC)C2)CC(=O)[C@H](C)/C=C(\C)[C@@H](O)[C@@H](OC)C(=O)[C@H](C)C[C@H](C)/C=C/C=C/C=C/1C [rapamycin, reference compound]
- activity against mTORC1 targets (phosphorylation of S6 and 4EBP1) [5]: potently inhibits phosphorylation
- type of effect on SNU-398 cells [15]: cytostatic

Structure (SMILES): COC(=O)[C@H]1[C@@H](O)[C@@]2(O)c3c(OC)cc(O[C@@H]4O[C@@H]([C@H](O)CO)CO[C@H]4OC)cc3O[C@@]2(c2ccc(OC)cc2)[C@@H]1c1ccccc1 [silvestrol]
- activity against mTORC1 targets (phosphorylation of S6 and 4EBP1) [5]: no activity
- type of effect on SNU-398 cells [15]: highly cytotoxic
- LD50 [15]: 41 nM
- increased potency of silvestrol relative to elatol ([2]; 3T3 fibroblasts, Fig. 5F): > 500 x
- protein synthesis measured by incorporation of OPP [3]: global decline of protein synthesis
